Screening data from PubChem BioAssay.
RanGTP-Imp inh – disruptors of Ran-importin-beta complex formation – biochemical, FRET, CFP-Ran, YFP-importin-beta, homogeneous, primary screen. cell-free CFP-Ran/YFP-importin-beta FRET ratio. inhibition, % (no concentration beside the values). 300,000 tested, 1.1% active. AID 2216;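 active = more than half of the replicate wells show a fall in the fluorescence ratio signal beyond about 16%, limit read from the data, passing the limit was not always enough; inconclusive = exactly half of the replicate wells pass the set limit; inactive = fewer than half of replicates pass the limit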;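 also: 0% = DMSO wells and 100% = Ran loaded with GDP instead of GTP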
PKD1 inh – PKD1 (human) kinase inhibition; 200,000 tested, 0.056% active; AID 797; PKD1 kinase fluorescence polarization assay; Q15139; inhibition, % (test concentration not listed)
Runt-CBFb FRET – blocks binding of human RUNX1 Runt domain to CBFb; 220,000 tested, 0.46% active; Cerulean-Runt/Venus-CBFb FRET ratio 530/480, 1 h; Q01196+Q13951; AID 1496; inhibition, % at 20 µM;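 active = inhibition over about 50% at 20 µM in the single-dose screen, limit read from the data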;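 also: 0% = DMSO wells and 100% = excess unlabeled CBFb competitor control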
Target sequence (Q01196 whole entry, looked up, the tested form may be a part): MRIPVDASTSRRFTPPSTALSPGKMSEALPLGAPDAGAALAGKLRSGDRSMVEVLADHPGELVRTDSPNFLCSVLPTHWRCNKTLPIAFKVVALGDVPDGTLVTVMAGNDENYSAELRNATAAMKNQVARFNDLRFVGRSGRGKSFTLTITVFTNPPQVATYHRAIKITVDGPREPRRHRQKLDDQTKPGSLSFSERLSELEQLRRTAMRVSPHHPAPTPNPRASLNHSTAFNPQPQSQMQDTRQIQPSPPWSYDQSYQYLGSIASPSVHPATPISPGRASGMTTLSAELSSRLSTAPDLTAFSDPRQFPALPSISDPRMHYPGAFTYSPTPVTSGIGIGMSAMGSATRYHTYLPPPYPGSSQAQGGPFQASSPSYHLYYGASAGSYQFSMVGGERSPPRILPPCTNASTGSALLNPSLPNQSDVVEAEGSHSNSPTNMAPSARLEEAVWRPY
Target sequence (Q13951 whole entry, looked up, the tested form may be a part): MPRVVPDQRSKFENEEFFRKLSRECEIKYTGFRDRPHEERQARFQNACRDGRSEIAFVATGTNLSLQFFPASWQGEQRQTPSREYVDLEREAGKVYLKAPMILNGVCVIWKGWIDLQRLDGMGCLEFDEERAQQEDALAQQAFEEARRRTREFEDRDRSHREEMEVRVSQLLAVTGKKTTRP
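Buffer or medium: Tris pH 7.5 buffer with BSA. Assay system: Cerulean-labeled Runt domain protein. Amount: each fluorescent fusion protein 100 nM. Read-out basis: loss of energy transfer signal. Incubation: 1 h compound exposure, room temperature. Probe or stimulus: Venus-CBFb binding partner, 100 nM. Detection: FRET, excitation 422 nm, emission at 530 and 480 nm.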
EBV gp42 block – blocks Epstein-Barr virus glycoprotein 42 binding | AID 1085 | inhibition, % (tested at 21.74 µM) | Fluorescence polarization binding assay, mP read-out | Q1HVG2 | 220,000 tested, 0.42% active
Runt-SMMHC FRET – blocks binding of human RUNX1 Runt domain to CBFb-SMMHC | Q01196+Q13951 | Cerulean-Runt/Venus-CBFb-SMMHC FRET ratio 530/480, 1 h | inhibition, % at 20 µM | 220,000 tested, 0.74% active | AID 1434;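 active = mean inhibition across duplicate retests at 20 µM reaching about 50%, limit read from the data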;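 also: 0% = DMSO wells and 100% = wells with excess untagged CBFb-SMMHC; inhibitors lower the FRET ratio by blocking Runt binding to CBFb-SMMHC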
MEX-5 binding – C. elegans MEX-5 TCR-2 RNA binding activity. AID 1832. 300,000 tested, 0.38% active. MEX-5/FITC-TCR2 RNA binding, fluorescence polarization; stronger effect = lower value. activity score (negative = inhibition of binding), % at 10 µM. Q9XUB2;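 active = inhibition past about -25% in most replicates, and total fluorescence under double the plate's negative control median, limit read from the data; inconclusive = replicates evenly split on the limit, or fluorescence at least double controls; inactive = too little inhibition in most replicates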;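 also: 0% = DMSO and -100% = 5 µM competing unlabeled TCR2 RNA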
Numbers without * were called inactive; ? = inconclusive; · = no result shown. Most compounds without a hit are left out; they make up all but 2% or so of the library. Rule as the data show it, unless noted: active = inhibition above about 50%; inactive = the rest.

SMILES	RanGTP-Imp inh	PKD1 inh	Runt-CBFb FRET	EBV gp42 block	Runt-SMMHC FRET	MEX-5 binding
CN(C)CCCNc1nc(-c2ccccc2)nc2ccccc12	0.8	·	-0.1	-10.2	2.9	-1.3
CCOC(=O)C1=CN(CC2CCCO2)C=C(C(=O)OCC)C1c1ccccc1C(F)(F)F (stereo not drawn)	5.4	-9.8	109.4*	15.2	91.1*	0.5
CCCOc1c(Br)cc(C(=O)OCC(=O)NC2CC2)cc1OC	0.3	·	·	·	·	-1.8
Cc1ccc2c(N)c(C)ccc2c1	-1.8	-9.0	-0.6	-17.1	3.2	-2.1
O=C(Cc1cn2ccsc2n1)Nc1nc2c(s1)CN(Cc1ccccc1)CC2	11.1	-11.9	47.3	-11.1	77.1*	-9.6
COc1ccc(N2CCN(S(=O)(=O)c3ccc4c(c3)NC(=O)C(C)S4)CC2)cc1 (stereo not drawn)	-2.4	·	·	·	·	-1.4
Cc1cccc(-n2c(C)cc(C=C3C(=O)c4ccccc4C3=O)c2C)c1	-8.9	-4.2	0.0	31.7	-3.3	-31.0*
CCCN(CCC)c1ccc(/C=C/c2ccc3cc(OCC)ccc3n2)cc1	21.4*	·	-20.0	-27.3	81.6	0.8
CCn1cc(S(=O)(=O)Nc2cc(C(=O)OC)ccc2C)cn1	32.1*	·	·	·	·	-0.7
CC(=O)N1CC=C2C(C#N)=C(N)C(C#N)(C#N)[C@H](c3ccoc3)[C@H]2C1	-3.7	-6.2	8.4	17.1	9.5	-20.1
Nc1ccc2c(c1Cl)C(=O)c1ccc(N)c(Cl)c1C2=O	-2.3	·	-3.4	76.3*	-9.6	-3.3
O=C(NN1C(=O)/C(=C/c2ccc(O)cc2)SC1=S)c1cccc(O)c1	-13.6	·	·	·	·	?
O=C(c1ccc(NS(=O)(=O)/C=C/c2ccccc2)cc1)N1CCCCC1	-1.3	·	·	·	·	1.5
O=S(=O)(Cc1ccc(Cl)cc1)N1CCN(Cc2ccc3c(c2)OCO3)CC1	5.5	·	-0.1	8.4	-0.8	-0.9
Oc1[nH]c(N=C2N=c3ccccc3=N2)c2ccccc12	4.8	·	-30.4	-11.8	-3.9	-37.5*
c1ccc2c(c1)[nH]c1ccccc12	-2.6	·	·	·	·	0.9
Cc1ccc(Cn2cccc(-c3nc4ccccc4s3)c2=O)cc1	?	-9.6	49.5	-33.7	133.7*	0.3
CCN(CC)c1ccc(C=C2C(=O)OC(C)(C(C)(C)C)OC2=O)cc1 (stereo not drawn)	6.1	·	·	·	·	-68.6*
O=[N+]([O-])c1ccc(N2N=C(c3ccco3)CC2c2ccccc2)cc1 (stereo not drawn)	-47.0	-11.1	-16.5	70.0*	-83.8	-4.7
CCCC(=O)Nc1ccc2oc(=O)ccc2c1	-1.4	-0.5	1.5	-9.3	-2.0	0.8
CCOC(=O)c1cc2c(=O)n3ccccc3nc2n(CC2CCCO2)c1=NC(C)=O (stereo not drawn)	70.9*	-3.4	42.3	·	58.7*	-1.7
CCOC(=O)NCc1ccc2c(c1)cc(C)n2C	84.8*	-15.3	-11.7	-2.8	-19.5	-4.9
CN(C)c1ccc(/C=N/N(CCC(=O)NC(C)(C)C)C2=NS(=O)(=O)c3ccccc32)cc1	-5.7	·	·	·	·	-53.0*
Cn1c(=O)c2c(ncn2CCOc2ccc(Br)cc2)n(C)c1=O	-0.1	·	·	·	·	0.5
CCn1c(O)c(/C=N/N=C/c2ccccc2)c2ccc(C3=NNC(=O)CC3)cc21	4.6	-3.5	-49.8	59.6*	-132.9	-12.5
SMILES	RanGTP-Imp inh	PKD1 inh	Runt-CBFb FRET	EBV gp42 block	Runt-SMMHC FRET	MEX-5 binding
NS(=O)(=O)c1ccc(NS(=O)(=O)c2ccc(C3CNC(=O)C3)cc2)cc1 (stereo not drawn)	-0.3	·	·	·	·	-1.7
COC(=O)c1cc(C(=O)c2ccccc2)n2c(=O)/c(=C\N(C)C)sc12	1.0	·	-66.3	-14.1	-33.0	-0.8
Cc1ccnc(NC(=O)C2CCN(S(=O)(=O)c3ccc(Cl)c(C(F)(F)F)c3)CC2)c1	-0.5	·	·	·	·	-0.3
COc1ccc(NC2=CC(=O)CC(c3ccccc3)C2)c(OC)c1 (stereo not drawn)	?	-0.5	·	-9.6	-5.5	1.0
CC(C)c1ccc(NC(=S)N2CCCC(c3ccc(F)cc3)=N2)cc1	-1.7	·	-0.4	-5.5	0.2	3.0
COc1ccc(N2CCN(c3ncnc4c3[nH]c3ccccc34)CC2)cc1	19.1*	5.0	-1.7	5.2	-2.3	-1.1
O=C(CNC1CCN(Cc2ccccc2)CC1)Nc1ccc(S(=O)(=O)N2CCCCC2)cc1	-6.5	·	-0.9	-11.2	0.0	-2.6
CC(C)CNC(=S)N(CCCN(C)C)Cc1cc2cc3c(cc2[nH]c1=O)OCCO3	-2.8	·	·	·	·	0.2
COc1cccc(NC(=O)c2c(C)nn(-c3ccccc3)c2Cl)c1	0.2	·	·	·	·	0.4
O=c1c(-c2nc3ccccc3s2)cccn1Cc1ccccc1	9.1	-9.7	11.7	-5.0	32.5	0.9
COc1cc2c(cc1OC)N1C(=O)CC(OCC(=O)O)C3C4CC5(CCN5C(=O)C4=O)C2C31 (stereo not drawn)	?	0.4	·	-0.9	·	-2.0
Cc1cc(C=C2C(=O)c3ccccc3C2=O)c(C)n1-c1ccc(Cl)cc1	1.9	-7.4	-5.2	61.4*	-74.9	?
COC(=O)c1ccccc1NC(=O)CCS(=O)(=O)c1ccc(Br)cc1	2.9	0.5	0.2	75.5*	3.6	0.4
CC(=O)Nc1cccc(Oc2nc(-c3ccccn3)nc3ccccc23)c1	1.4	·	-1.0	-1.7	1.2	-34.7*
CC(=O)NCCN=Cc1sc2ccccc2c1O	30.8*	10.3	31.2	4.7	60.2*	-1.0
COCCCNC(=S)N/N=C/c1ccc2c(c1)OCO2	-2.2	·	-0.6	-2.0	0.4	0.2
N#Cc1c(NCCCO)nc(NCc2ccccc2)c2c1CCN(Cc1ccccc1)C2	89.5*	1.6	18.0	-11.2	46.5	0.1
CCN1/C(=C2/SC(=S)N(NC(C)=O)C2=O)Sc2ccc(Cl)cc21	33.4*	·	·	·	·	-16.6
Cc1ccc(C(=O)N/C(=C\c2cn(S(=O)(=O)N(C)C)c3ccccc23)C(=O)NCCCN2CCOCC2)cc1	4.6	·	·	·	·	-2.9
CC(C)n1c(=N)c(C(=O)NCCc2ccccc2)cc2c(=O)n3ccccc3nc21	173.9*	14.3	11.4	-0.7	-21.1	-4.9
COC(=O)C1=C(C)N=C2SC(C#N)=C(N)N2C1c1ccc(OC)cc1 (stereo not drawn)	21.1*	14.4	-5.7	-14.8	-19.2	2.5
O=C(CSc1nc2ccccc2s1)c1ccc(O)cc1O	4.1	·	·	·	·	-1.3
O=C1c2ccc(-c3ccc4c(c3)C(=O)N(CCCO)C4=O)cc2C(=O)N1CCCO	3.5	·	0.9	-22.4	-6.3	-2.1
O=C(O)C1C2CCC(C2)C1C(=O)NCCc1cccc(Cl)c1 (stereo not drawn)	-4.2	·	·	·	·	-1.0
CC1=C(C#N)c2nc(N)c(C#N)c(C)c2/C1=C\c1ccc(-c2ccccc2C(=O)O)o1	-6.3	-5.0	-0.8	7.9	-7.6	-52.3*
O=C(NCc1ccc(Cl)cc1)C1CCC(=O)N(C2CCCCCC2)C1 (stereo not drawn)	7.9	·	·	·	·	1.0
CCOc1ccc(S(=O)(=O)NCCC(=O)Nc2cccc(C(=O)OC)c2)cc1	-0.2	·	·	·	·	2.3
